Calls of active or inactive are those of the source. The calls are words filed in the database; no cut-off is given here.
Legend:
Caulobacter vibrioides [1] = test: Induction of DNA damage in Caulobacter vibrioides assessed as increase in cell death upto 1 ug/ml and measured after 2 days by agar dilution method; type: functional, organism-based; settings: dose <= 1.0 µg/ml, time 2.0 day, DDE = dose-dependent effect
Caulobacter vibrioides [2] = test: Effect on DNA damage repair in Caulobacter vibrioides expressing Gam-GFP reporter system assessed as increase in double stranded break by measuring Gam localization in cells at 0.5 ug/ml and measured after 2 hrs by fluorescence analysis; type: functional; settings: dose 0.5 µg/ml
Method in brief: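 Wild-type Caulobacter carrying a Gam-GFP reporter; after drug treatment, cells imaged by fluorescence microscopy and percentage of cells with Gam-GFP foci scored ([…] cells). Three independent experiments; mean and SD reported.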

Caulobacter vibrioides [3] = test: Effect on DNA damage repair in Caulobacter vibrioides lacking alkB expression assessed as decrease in cell survival rate upto 1 ug/ml and measured after 2 days by agar dilution method; type: functional, organism-based; settings: dose <= 1.0 µg/ml, time 2.0 day
Method in brief: (§1)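 Survival of Caulobacter wild type, ΔmutL and ΔalkB strains was tested across increasing drug doses. Cultures were serially diluted and spotted, and growth was scored along the dilution series. At least three independent experiments were run per strain, with mean and SEM of all repeats plotted.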

Caulobacter vibrioides [4] = test: Induction of DNA damage in Caulobacter vibrioides assessed as accumulation of SOS-induced YFP at 0.5 ug/ml incubated upto 2 hrs by fluorescence microscopy; type: functional, organism-based; settings: dose 0.5 µg/ml
Caulobacter vibrioides [5] = test: Effect on DNA damage repair in Caulobacter vibrioides lacking mutL expression assessed as decrease in cell survival rate upto 1 ug/ml and measured after 2 days by agar dilution method; type: functional, organism-based; settings: dose <= 1.0 µg/ml, time 2.0 day; method in brief: as §1
Caulobacter vibrioides [6] = test: Effect on DNA damage repair in Caulobacter vibrioides lacking uvrA expression and expressing Gam-GFP reporter system assessed as fold increase in double stranded break by measuring Gam localization in cells at 0.5 ug/ml and measured after 2 hrs by fluorescence analysis; type: functional; settings: dose 0.5 µg/ml
[7] = Binding affinity to AT-rich 5'-fluoro and 3'-TAMRA tagged 5'-TAT-ATA-TAG-ATA-TTT-TTT-TAT-CTA-TAT-ATA-3' hairpin DNA(unknown origin) assessed as thermal stabilization by measuring change in melting temperature at 1 uM incubated for 24 hrs by FRET analysis
Method in brief: (§2)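 Fluorophore/quencher-tagged hairpin DNA, AT-rich (Sequence 1) or GC-rich (Sequence 2), incubated with compound for 3 h or 24 h, then thermally melted. Melt curves were compared against a DNA-only control for the same sequence. Each reaction was run in triplicate.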

[8] = Binding affinity to GC-rich 5'-fluoro and 3'-TAMRA tagged 5'-TAT-AGG-GAC-AGC-CCT-ATA-3' hairpin DNA (unknown origin) assessed as thermal stabilization by measuring change in melting temperature at 1 uM incubated for 3 hrs by FRET analysis; method in brief: as §2
Caulobacter vibrioides [9] = test: Effect on DNA damage repair in Caulobacter vibrioides lacking recN expression and expressing Gam-GFP reporter system assessed as fold increase in double stranded break by measuring Gam localization in cells at 0.5 ug/ml and measured after 2 hrs by fluorescence analysis; settings: dose 0.5 µg/ml
Caulobacter vibrioides [10] = test: Effect on DNA damage repair in Caulobacter vibrioides assessed as fold change as increase in rifampicin resistance colonies at 2 ug/ml incubated for 0.5 hrs followed by culture in new media and treated with rifampicin and measured after 48 hrs by colony formation assay; type: functional; settings: dose 2 µg/ml
Method in brief: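 Caulobacter cells exposed to drug; rifampicin-resistant colony counts expressed as fold change relative to untreated control (no DNA damage). Three independent experiments; mean and SD reported.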

[11] = Binding affinity to GC-rich 5'-fluoro and 3'-TAMRA tagged 5'-TAT-AGG-GAC-AGC-CCT-ATA-3' hairpin DNA (unknown origin) assessed as thermal stabilization by measuring change in melting temperature at 1 uM incubated for 24 hrs by FRET analysis; method in brief: as §2
[12] = Binding affinity to AT-rich 5'-fluoro and 3'-TAMRA tagged 5'-TAT-ATA-TAG-ATA-TTT-TTT-TAT-CTA-TAT-ATA-3' hairpin DNA (unknown origin) assessed as thermal stabilization by measuring change in melting temperature at 1 uM incubated for 3 hrs by FRET analysis; method in brief: as §2
Caulobacter vibrioides [13] = test: Effect on DNA damage repair in Caulobacter vibrioides lacking recA expression assessed as decrease in cell survival rate upto 1 ug/ml and measured after 2 days by agar dilution method; type: functional, organism-based; settings: dose <= 1.0 µg/ml, time 2.0 day
Caulobacter vibrioides [14] = test: Effect on DNA damage repair in Caulobacter vibrioides lacking uvrA expression assessed as decrease in cell survival rate upto 1 ug/ml and measured after 2 days by agar dilution method; type: functional, organism-based; settings: dose <= 1.0 µg/ml, time 2.0 day
Caulobacter vibrioides [15] = test: Effect on DNA damage repair in Caulobacter vibrioides expressing Gam-GFP reporter system assessed as increase in double stranded break by measuring Gam localization in cells at 25 to 50 ug/ml and measured after 2 hrs by fluorescence analysis; type: functional, organism-based; settings: dose 25-50 µg/ml
Caulobacter vibrioides [16] = test: Effect on DNA damage repair in Caulobacter vibrioides lacking addAB expression assessed as decrease in cell survival rate upto 1 ug/ml and measured after 2 days by agar dilution method; type: functional, organism-based; settings: dose <= 1.0 µg/ml, time 2.0 day
Caulobacter vibrioides [17] = test: Effect on DNA damage repair in Caulobacter vibrioides lacking recO expression assessed as decrease in cell survival rate upto 1 ug/ml and measured after 2 days by agar dilution method; type: functional, organism-based; settings: dose <= 1.0 µg/ml, time 2.0 day
Caulobacter vibrioides [18] = test: Effect on DNA damage repair in Caulobacter vibrioides lacking DnaE2 expression assessed as decrease in cell survival rate upto 1 ug/ml and measured after 2 days by agar dilution method; type: functional, organism-based; settings: dose <= 1.0 µg/ml, time 2.0 day
Caulobacter vibrioides [19] = test: Effect on DNA damage repair in Caulobacter vibrioides lacking recN expression assessed as decrease in cell survival rate upto 1 ug/ml and measured after 2 days by agar dilution method; type: functional, organism-based; settings: dose <= 1.0 µg/ml, time 2.0 day
Caulobacter vibrioides [20] = test: Effect on DNA damage repair in Caulobacter vibrioides lacking recR expression assessed as decrease in cell survival rate upto 1 ug/ml and measured after 2 days by agar dilution method; type: functional, organism-based; settings: dose <= 1.0 µg/ml, time 2.0 day
Caulobacter vibrioides [21] = test: Effect on DNA damage repair in Caulobacter vibrioides lacking recF expression assessed as decrease in cell survival rate upto 1 ug/ml and measured after 2 days by agar dilution method; type: functional, organism-based; settings: dose <= 1.0 µg/ml, time 2.0 day
Caulobacter vibrioides [22] = test: Effect on DNA damage repair in Caulobacter vibrioides lacking recA, lexA and sidA expression assessed as decrease in cell survival rate upto 1 ug/ml and measured after 2 days by agar dilution method; type: functional, organism-based; settings: dose <= 1.0 µg/ml, time 2.0 day
Caulobacter vibrioides [23] = test: Induction of DNA damage in Caulobacter vibrioides assessed as accumulation of SOS-induced YFP at 1 ug/ml incubated upto 2 hrs by fluorescence microscopy; type: functional, organism-based; settings: dose 1.0 µg/ml
Caulobacter vibrioides [24] = test: Effect on DNA damage repair in Caulobacter vibrioides lacking uvrA expression and expressing Gam-GFP reporter system assessed as fold increase in double stranded break by measuring Gam localization in cells at 1 ug/ml and measured after 2 hrs by fluorescence analysis; type: functional; settings: dose 1 µg/ml
Caulobacter vibrioides [25] = test: Effect on DNA damage repair in Caulobacter vibrioides lacking recN expression and expressing Gam-GFP reporter system assessed as fold increase in double stranded break by measuring Gam localization in cells at 2 ug/ml and measured after 2 hrs by fluorescence analysis; settings: dose 2 µg/ml
Caulobacter vibrioides [26] = test: Effect on DNA damage repair in Caulobacter vibrioides expressing Gam-GFP reporter system assessed as increase in double stranded break by measuring Gam localization in cells at 2 ug/ml and measured after 2 hrs by fluorescence analysis; type: functional; settings: dose 2 µg/ml
Method in brief: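 Wild-type Caulobacter carrying a Gam-GFP reporter was drug-treated and imaged by fluorescence microscopy. The readout was the percentage of cells with Gam-GFP foci, counting […] cells. Mean and SD are from three independent experiments.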

| SMILES | Activity (Caulobacter vibrioides [1]) | Activity (Caulobacter vibrioides [2]) [%] | Activity (Caulobacter vibrioides [3]) | Activity (Caulobacter vibrioides [4]) | Activity (Caulobacter vibrioides [5]) | Activity (Caulobacter vibrioides [6]) [%] | ΔTm [7] [°C] | ΔTm [8] [°C] | fold change (FC) (Caulobacter vibrioides [9]) | ΔTm [11] [°C] | ΔTm [12] [°C] | Activity (Caulobacter vibrioides [13]) | Activity (Caulobacter vibrioides [14]) | Activity (Caulobacter vibrioides [16]) | Activity (Caulobacter vibrioides [17]) | Activity (Caulobacter vibrioides [18]) | Activity (Caulobacter vibrioides [19]) | Activity (Caulobacter vibrioides [20]) | Activity (Caulobacter vibrioides [21]) | Activity (Caulobacter vibrioides [22]) | also measured |
| --- | --- | --- | --- | --- | --- | --- | --- | --- | --- | --- | --- | --- | --- | --- | --- | --- | --- | --- | --- | --- | --- |
| CO[C@@]12[C@H](COC(N)=O)C3=C(C(=O)C(C)=C(N)C3=O)N1C[C@@H]1N[C@@H]12 [MITOMYCIN] | Dde | 5 | Active | Active | Active | 10 | 12.8 | 11.5 | 2 | 11.8 | 12.6 | Active | – | – | – | – | – | – | – | – | fold change (FC) (Caulobacter vibrioides [10]): 2.5 |
| CCn1cc(C(=O)O)c(=O)c2cc(F)c(N3CCNCC3)cc21 | – | – | – | – | – | – | – | – | – | – | – | – | Active | – | – | – | – | – | – | – | Activity (Caulobacter vibrioides [15]): Active |
| COS(C)(=O)=O | – | – | – | – | – | – | – | – | – | – | – | – | Active | – | – | – | – | – | – | – | – |
| COC(=O)c1cc2cc(NC(=O)c3cc(NC(=O)CCCOc4cc5c(cc4OC)C(=O)N4CCC[C@H]4C=N5)cn3C)ccc2s1 | Dde | 5 | Active | Active | Active | 56 | 15.6 | 15.6 | 2 | 15.9 | 14 | Active | Active | Active | Active | Active | Active | Active | Active | Active | – |
| COC(=O)c1cc(-c2ccc(NC(=O)c3cc(NC(=O)CCCOc4cc5c(cc4OC)C(=O)N4CCC[C@H]4C=N5)cn3C)cc2)cn1C | Dde | – | Active | – | Active | – | 18.5 | 16.3 | – | 17.4 | 15.7 | Active | Active | Active | Active | Active | Active | Active | Active | Active | Activity (Caulobacter vibrioides [23]): Active; Activity (Caulobacter vibrioides [24]): 40%; fold change (FC) (Caulobacter vibrioides [25]): 2; Activity (Caulobacter vibrioides [26]): 5% |
| COC(=O)c1cc(NC(=O)c2cc(NC(=O)CCCOc3cc4c(cc3OC)C(=O)N3CCC[C@H]3C=N4)cn2C)cn1C | – | – | – | – | – | – | 21.1 | 18.6 | – | 19.2 | 18.9 | – | – | – | – | – | – | – | – | – | – |

Source: ChEMBL document CHEMBL5104228, “Mechanistic insight into the repair of C8-linked pyrrolobenzodiazepine monomer-mediated DNA damage” (2022)
